Experimental data reported in ChEMBL document CHEMBL3351928, “Discovery of clinical candidate 1-(4-(3-(4-(1H-benzo[d]imidazole-2-carbonyl)phenoxy)pyrazin-2-yl)piperidin-1-yl)ethanone (AMG 579), a potent, selective, and efficacious inhibitor of phosphodiesterase 10A (PDE10A)” (J Med Chem, 2014).

How the values were obtained:
[1] = Metabolic stability in rat liver microsomes assessed as clearance at 1 uM in presence of NADPH at 37 degC incubated for 30 mins; format: ADME; details: read-out: CLH
[2] = Metabolic stability in human liver microsomes assessed as clearance at 1 uM in presence of NADPH at 37 degC incubated for 30 mins; format: ADME; details: read-out: CLH
Rattus norvegicus [3] = assay: Target occupancy of PDE10A in Sprague-Dawley rat striatum at 10 mg/kg, po administered as single dose measured 1 hr post dosing and 10 mins post iv dosing of tracer by LC-MS/MS method; format: functional
[4] = Volume of distribution at steady state in rat at 2 mg/kg, iv; format: ADME, organism-based; design: dose 2 mg/kg, route intravenous; details: in vivo, read-out: Vdss
[5] = (§1) AUC in rat at 10 mg/kg, po; format: ADME, organism-based, Plasma; design: dose 10 mg/kg, route oral; details: plasma
[6] = Half life in rat at 10 mg/kg, po; format: ADME, organism-based; design: dose 10 mg/kg, route oral; details: in vivo
Rattus norvegicus [7] = assay: Effect on locomotor activity in orally dosed Sprague-Dawley rat measured at 10 mins intervals over 2 hrs period; format: ADME, organism-based; details: in vivo, po
How it was run: (§2)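 Adult male Sprague-Dawley rats (250–280 g) were first acclimated to the test cage for 60 min. They then received oral doses of 0.1, 0.3, 1 or 3 mg/kg, n = 10. After 1 h they were given PCP 8 mg/kg subcutaneously. Photobeam breaks were collected at 10 min intervals and compiled over 2 h. Groups were compared with vehicle by one-way ANOVA followed by Dunnett's test, and the minimum effective dose was determined.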

[8] = Clearance in rat at 2 mg/kg, iv; format: ADME, organism-based; design: dose 2 mg/kg, route intravenous; details: in vivo
Rattus norvegicus [9] = assay: Reversal of PCP-induced hyperlocomotor activity in Sprague-Dawley rat assessed as effect on locomotor activity administered orally 1 hr before PCP dosing and measured at 10 mins intervals over 2 hrs period; format: functional; details: po, read-out: MED; how it was run: as §2
Rattus norvegicus [10] = assay: Target occupancy of PDE10A in Sprague-Dawley rat striatum measured 1 hr post dosing and 10 mins post iv dosing of tracer by LC-MS/MS method; format: functional, organism-based
How it was run: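 Sprague-Dawley rats received oral doses of 0.1, 0.3, 1, 3, 10 and 30 mg/kg, n = 4 per dose. Tissue was taken 1 h after dosing and 10 min after IV tracer. Striatal tracer was compared with thalamic tracer by LC-MS/MS. An occupancy EC50 was calculated against total plasma concentration.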

[11] = target: cAMP and cAMP-inhibited cGMP 3',5'-cyclic phosphodiesterase 10A (Homo sapiens, UniProt Q9Y233); assay: Inhibition of human recombinant PDE10A using cAMP as substrate incubated for 30 mins prior to substrate addition measured after 3 hrs to overnight by IMAP FRET assay
[12] = (§3) AUC in rat at 2 mg/kg, iv; format: ADME, organism-based, Plasma; design: dose 2 mg/kg, route intravenous; details: plasma
[13] = Half life in rat at 2 mg/kg, iv; format: ADME, organism-based; design: dose 2 mg/kg, route intravenous; details: in vivo
[14] = (§4) Oral bioavailability in rat at 10 mg/kg; format: ADME, organism-based; details: in vivo
Rattus norvegicus [15] = assay: as §1; format: ADME, organism-based, Plasma; design: dose 10 mg/kg, route oral; details: in vivo
[16] = Half life in non-human primates at 0.5 mg/kg, iv; format: ADME, organism-based; design: dose 0.5 mg/kg, route intravenous; details: monkey, in vivo
[17] = Clearance in non-human primates at 0.5 mg/kg, iv; format: ADME, organism-based; design: dose 0.5 mg/kg, route intravenous; details: monkey, in vivo
[18] = Volume of distribution at steady state in dog at 0.5 mg/kg, iv; format: ADME, organism-based, Canis lupus familiaris; design: dose 0.5 mg/kg, route intravenous; details: in vivo, read-out: Vdss
[19] = Half life in dog at 0.5 mg/kg, po; format: ADME, organism-based, Canis lupus familiaris; design: dose 0.5 mg/kg, route oral; details: in vivo
[20] = Half life in dog at 0.5 mg/kg, iv; format: ADME, organism-based, Canis lupus familiaris; design: dose 0.5 mg/kg, route intravenous; details: in vivo
[21] = Volume of distribution at steady state in non-human primates at 0.5 mg/kg, iv; format: ADME, organism-based; design: dose 0.5 mg/kg, route intravenous; details: monkey, in vivo, read-out: Vdss
[22] = Clearance in dog at 0.5 mg/kg, iv; format: ADME, organism-based, Canis lupus familiaris; design: dose 0.5 mg/kg, route intravenous; details: in vivo
[23] = AUC in dog at 0.5 mg/kg, iv; format: ADME, organism-based, Canis lupus familiaris; design: dose 0.5 mg/kg, route intravenous; details: plasma
Rattus norvegicus [24] = assay: as §3; format: ADME, organism-based, Plasma; design: dose 2 mg/kg, route intravenous; details: in vivo
[25] = AUC in non-human primates at 0.5 mg/kg, iv; format: ADME, organism-based; design: dose 0.5 mg/kg, route intravenous; details: monkey, plasma
[26] = Oral bioavailability in dog at 0.5 mg/kg; format: ADME, organism-based, Canis lupus familiaris; details: in vivo
[27] = AUC in dog at 0.5 mg/kg, po; format: ADME, organism-based, Canis lupus familiaris; design: dose 0.5 mg/kg, route oral; details: plasma
Rattus norvegicus [28] = assay: as §4; format: ADME, organism-based; details: in vivo
[29] = Half life in dog at 1 mg/kg, po; format: ADME, organism-based, Canis lupus familiaris; design: dose 1 mg/kg, route oral; details: in vivo
[30] = target: cGMP-specific 3',5'-cyclic phosphodiesterase (Canis lupus familiaris, UniProt O77746); assay: Inhibition of PDE5 (unknown origin); design: species or system Homo sapiens
[31] = Oral bioavailability in dog at 1 mg/kg; format: ADME, organism-based, Canis lupus familiaris; details: in vivo
[32] = target: cGMP-dependent 3',5'-cyclic phosphodiesterase (Homo sapiens, UniProt O00408); assay: Inhibition of PDE2 (unknown origin)
[33] = target: High affinity cGMP-specific 3',5'-cyclic phosphodiesterase 9A (Homo sapiens, UniProt O76083); assay: Inhibition of PDE9 (unknown origin)
[34] = target: Dual 3',5'-cyclic-AMP and -GMP phosphodiesterase 11A (Homo sapiens, UniProt Q9HCR9); assay: Inhibition of PDE11 (unknown origin)
Phosphodiesterase 8 = Phosphodiesterase 8 (Homo sapiens, UniProt O95263+O60658); assay: Inhibition of PDE8 (unknown origin); format: protein assay
Phosphodiesterase 6 = assay: Inhibition of PDE6 (unknown origin); format: protein assay, Homo sapiens
[35] = Half life in non-human primates at 0.5 mg/kg, po; format: ADME, organism-based; design: dose 0.5 mg/kg, route oral; details: monkey, in vivo
Phosphodiesterase 4 = Phosphodiesterase 4 (Homo sapiens, UniProt P27815+Q08499+Q07343+Q08493); assay: Inhibition of PDE4 (unknown origin); format: protein assay
[36] = AUC in non-human primates at 0.5 mg/kg, po; format: ADME, organism-based; design: dose 0.5 mg/kg, route oral; details: monkey, plasma
Phosphodiesterase 3 = Phosphodiesterase 3 (Homo sapiens, UniProt Q14432+Q13370); assay: Inhibition of PDE3 (unknown origin); format: protein assay
Phosphodiesterase 1 = Phosphodiesterase 1 (Homo sapiens, UniProt P54750+Q01064+Q14123); assay: Inhibition of PDE1 (unknown origin); format: protein assay
Phosphodiesterase 7 = Phosphodiesterase 7 (Homo sapiens, UniProt Q13946+Q9NP56); assay: Inhibition of PDE7 (unknown origin); format: protein assay
[37] = Oral bioavailability in non-human primates at 0.5 mg/kg; format: ADME, organism-based; details: monkey, in vivo
[38] = AUC in dog at 1 mg/kg, po; format: ADME, organism-based, Canis lupus familiaris; design: dose 1 mg/kg, route oral; details: plasma

Chain of cAMP and cAMP-inhibited cGMP 3',5'-cyclic phosphodiesterase 10A (Q9Y233 whole entry): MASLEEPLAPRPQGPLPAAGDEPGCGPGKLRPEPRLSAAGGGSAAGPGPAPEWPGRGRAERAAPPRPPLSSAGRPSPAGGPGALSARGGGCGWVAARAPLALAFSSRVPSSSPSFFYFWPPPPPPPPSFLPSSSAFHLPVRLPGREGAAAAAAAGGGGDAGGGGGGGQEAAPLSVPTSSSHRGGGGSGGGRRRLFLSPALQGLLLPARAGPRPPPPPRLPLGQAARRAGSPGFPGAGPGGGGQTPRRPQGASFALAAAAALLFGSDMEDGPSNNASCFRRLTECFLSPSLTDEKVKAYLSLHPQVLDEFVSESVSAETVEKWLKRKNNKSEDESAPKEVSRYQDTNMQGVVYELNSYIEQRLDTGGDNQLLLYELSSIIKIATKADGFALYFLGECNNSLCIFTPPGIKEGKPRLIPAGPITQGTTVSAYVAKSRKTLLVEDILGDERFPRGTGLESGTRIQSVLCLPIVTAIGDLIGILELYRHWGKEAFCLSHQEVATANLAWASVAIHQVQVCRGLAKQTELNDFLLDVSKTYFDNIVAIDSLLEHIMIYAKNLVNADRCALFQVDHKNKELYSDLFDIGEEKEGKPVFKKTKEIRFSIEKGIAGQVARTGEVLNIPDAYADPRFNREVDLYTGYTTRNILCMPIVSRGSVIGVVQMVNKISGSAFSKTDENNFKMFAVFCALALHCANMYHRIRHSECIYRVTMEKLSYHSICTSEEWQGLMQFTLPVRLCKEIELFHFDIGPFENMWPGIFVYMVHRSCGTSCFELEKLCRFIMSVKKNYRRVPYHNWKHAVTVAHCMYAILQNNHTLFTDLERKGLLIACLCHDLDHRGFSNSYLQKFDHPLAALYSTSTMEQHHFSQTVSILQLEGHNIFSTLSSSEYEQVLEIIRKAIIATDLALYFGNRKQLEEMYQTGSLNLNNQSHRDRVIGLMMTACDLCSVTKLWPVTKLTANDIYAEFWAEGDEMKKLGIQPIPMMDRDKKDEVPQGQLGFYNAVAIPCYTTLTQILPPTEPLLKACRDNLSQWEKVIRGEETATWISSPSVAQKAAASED
Chain of cGMP-dependent 3',5'-cyclic phosphodiesterase (O00408 whole entry): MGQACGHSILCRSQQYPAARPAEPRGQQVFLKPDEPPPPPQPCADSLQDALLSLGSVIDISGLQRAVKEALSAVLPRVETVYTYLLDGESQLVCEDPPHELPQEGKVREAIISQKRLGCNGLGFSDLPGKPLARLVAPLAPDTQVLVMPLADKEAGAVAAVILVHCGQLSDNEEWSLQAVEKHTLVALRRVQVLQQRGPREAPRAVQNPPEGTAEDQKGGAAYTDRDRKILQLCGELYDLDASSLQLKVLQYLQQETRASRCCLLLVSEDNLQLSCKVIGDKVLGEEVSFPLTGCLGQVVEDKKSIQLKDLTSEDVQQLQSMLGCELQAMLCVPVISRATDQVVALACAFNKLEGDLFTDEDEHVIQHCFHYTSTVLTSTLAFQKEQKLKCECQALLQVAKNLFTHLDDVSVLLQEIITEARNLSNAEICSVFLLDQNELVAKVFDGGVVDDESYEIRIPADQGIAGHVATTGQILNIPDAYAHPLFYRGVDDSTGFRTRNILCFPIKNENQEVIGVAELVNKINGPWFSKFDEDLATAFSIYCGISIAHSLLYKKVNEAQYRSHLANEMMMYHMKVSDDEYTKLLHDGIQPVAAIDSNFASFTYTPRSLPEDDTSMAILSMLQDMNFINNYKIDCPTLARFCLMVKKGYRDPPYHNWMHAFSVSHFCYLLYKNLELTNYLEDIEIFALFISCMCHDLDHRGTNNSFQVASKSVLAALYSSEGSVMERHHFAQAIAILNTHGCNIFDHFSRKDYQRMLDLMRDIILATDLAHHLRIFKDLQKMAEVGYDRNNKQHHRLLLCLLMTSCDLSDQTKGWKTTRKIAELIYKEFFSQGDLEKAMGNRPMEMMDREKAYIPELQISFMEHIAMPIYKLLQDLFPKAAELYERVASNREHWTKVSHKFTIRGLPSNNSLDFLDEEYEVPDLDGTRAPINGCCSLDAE
Chain of High affinity cGMP-specific 3',5'-cyclic phosphodiesterase 9A (O76083 whole entry): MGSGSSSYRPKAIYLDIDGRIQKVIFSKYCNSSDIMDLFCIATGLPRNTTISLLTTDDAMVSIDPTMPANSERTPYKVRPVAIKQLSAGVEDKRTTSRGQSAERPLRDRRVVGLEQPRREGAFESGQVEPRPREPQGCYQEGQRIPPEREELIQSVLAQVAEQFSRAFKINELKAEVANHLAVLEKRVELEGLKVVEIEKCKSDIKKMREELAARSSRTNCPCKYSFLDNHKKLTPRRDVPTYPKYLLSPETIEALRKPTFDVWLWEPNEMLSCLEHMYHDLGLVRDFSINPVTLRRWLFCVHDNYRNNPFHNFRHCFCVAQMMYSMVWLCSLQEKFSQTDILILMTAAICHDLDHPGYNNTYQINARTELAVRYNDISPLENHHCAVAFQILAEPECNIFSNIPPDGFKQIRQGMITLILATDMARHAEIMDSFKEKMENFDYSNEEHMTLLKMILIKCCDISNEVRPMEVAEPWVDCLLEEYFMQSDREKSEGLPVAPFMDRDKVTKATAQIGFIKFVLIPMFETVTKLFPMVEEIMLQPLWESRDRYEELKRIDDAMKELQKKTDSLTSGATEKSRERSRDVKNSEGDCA
Chain of Dual 3',5'-cyclic-AMP and -GMP phosphodiesterase 11A (Q9HCR9 whole entry): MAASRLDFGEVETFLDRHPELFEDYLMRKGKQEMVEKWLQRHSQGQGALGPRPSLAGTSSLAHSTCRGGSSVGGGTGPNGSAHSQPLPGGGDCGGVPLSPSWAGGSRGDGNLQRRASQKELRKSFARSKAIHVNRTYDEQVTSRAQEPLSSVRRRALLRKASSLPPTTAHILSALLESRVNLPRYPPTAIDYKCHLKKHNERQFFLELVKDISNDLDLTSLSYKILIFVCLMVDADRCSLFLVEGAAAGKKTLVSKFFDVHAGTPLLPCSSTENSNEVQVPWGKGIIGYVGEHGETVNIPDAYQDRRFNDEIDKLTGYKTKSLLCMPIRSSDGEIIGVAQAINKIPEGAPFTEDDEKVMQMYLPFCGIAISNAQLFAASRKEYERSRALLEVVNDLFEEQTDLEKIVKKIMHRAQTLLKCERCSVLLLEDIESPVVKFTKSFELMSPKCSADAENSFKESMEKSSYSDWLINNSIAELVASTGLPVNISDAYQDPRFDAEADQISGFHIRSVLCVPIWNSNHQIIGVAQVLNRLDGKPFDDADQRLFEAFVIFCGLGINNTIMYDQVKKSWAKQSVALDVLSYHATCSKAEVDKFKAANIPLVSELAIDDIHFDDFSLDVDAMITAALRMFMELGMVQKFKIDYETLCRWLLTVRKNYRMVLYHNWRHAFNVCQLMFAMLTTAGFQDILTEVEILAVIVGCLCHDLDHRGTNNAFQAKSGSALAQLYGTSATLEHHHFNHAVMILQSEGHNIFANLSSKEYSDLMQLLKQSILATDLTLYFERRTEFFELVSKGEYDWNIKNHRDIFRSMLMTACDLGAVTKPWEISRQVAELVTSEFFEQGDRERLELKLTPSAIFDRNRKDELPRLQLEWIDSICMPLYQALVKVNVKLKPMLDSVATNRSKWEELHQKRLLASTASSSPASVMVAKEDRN

| microsomal CLint at 1 µM [1] [µL/min/mg] | microsomal CLint at 1 µM [2] [µL/min/mg] | Vd [4] [L/kg] | half-life [6] [h] | clearance [8] [mL/min/kg] | EC50 (Rattus norvegicus [10]) [nM] | IC50 [11] [nM] | half-life [13] [h] | SMILES | Occ (Rattus norvegicus [3]) [%] | AUC [5] [µM·h] | Activity (Rattus norvegicus [7]) | minimal effective dose (Rattus norvegicus [9]) [mg/kg] | Occ (Rattus norvegicus [10]) | AUC [12] [µM·h] | bioavailability [14] [%] | half-life [16] [h] | clearance [17] [mL/min/kg] | Vd [18] [L/kg] | half-life [20] [h] | Vd [21] [L/kg] | further results |
| --- | --- | --- | --- | --- | --- | --- | --- | --- | --- | --- | --- | --- | --- | --- | --- | --- | --- | --- | --- | --- | --- |
| > 399 | 100 | – | – | – | – | – | – | O=C(c1ccc(Oc2ncccc2C2CCOCC2)cc1)c1nc2ccccc2[nH]1 | 69.2 | – | – | – | – | – | – | – | – | – | – | – | – |
| 119 | 50 | 2.27 | 3.99 | 10.3 | 117 | 0.8 | 4.26 | O=C(c1ccc(Oc2nccnc2C2CCOCC2)cc1)c1nc2ccccc2[nH]1 | 91 | 7.93 | Non-toxic | 1 | Dose-dependent effect | 7.75 | 22 | – | – | – | – | – | – |
| 463 | 29 | 31.2 | 1.72 | 50.5 | 965 | 0.1 | 23.1 | CC(=O)N1CCC(c2cccnc2Oc2ccc(C(=O)c3nc4ccccc4[nH]3)cc2)CC1 | 86.5 | – | Non-toxic | 0.3 | Dose-dependent effect | – | – | 1.26 | 13.7 | 0.5 | 7.41 | 1.62 | AUC (Rattus norvegicus [15]): 5.07 µM·h; half-life [19]: 5.07 h; clearance [22]: 0.867 mL/min/kg; AUC [23]: 21.5 µM·h; AUC (Rattus norvegicus [24]): 1.62 µM·h; AUC [25]: 1.61 µM·h; bioavailability [26]: 45%; AUC [27]: 9.59 µM·h; F (Rattus norvegicus [28]): 63% |

| SMILES | microsomal CLint at 1 µM [1] [µL/min/mg] | microsomal CLint at 1 µM [2] [µL/min/mg] | Vd [4] [L/kg] | half-life [6] [h] | clearance [8] [mL/min/kg] | EC50 (Rattus norvegicus [10]) [nM] | IC50 [11] [nM] | half-life [13] [h] | Occ (Rattus norvegicus [3]) [%] | AUC [5] [µM·h] | Activity (Rattus norvegicus [7]) | minimal effective dose (Rattus norvegicus [9]) [mg/kg] | Occ (Rattus norvegicus [10]) | AUC [12] [µM·h] | bioavailability [14] [%] | half-life [16] [h] | clearance [17] [mL/min/kg] | Vd [18] [L/kg] | half-life [20] [h] | Vd [21] [L/kg] | further results |
| --- | --- | --- | --- | --- | --- | --- | --- | --- | --- | --- | --- | --- | --- | --- | --- | --- | --- | --- | --- | --- | --- |
| CC(=O)N1CCC(c2nccnc2Oc2ccc(C(=O)c3nc4ccccc4[nH]3)cc2)CC1 | 41 | 20 | 0.81 | 3.35 | 9 | 711 | 0.1 | 3.16 | 86.3 | 19.8 | Non-toxic | 0.3 | Dose-dependent effect | 8.31 | 49 | 1.09 | 5.67 | 0.77 | 6.89 | 0.83 | half-life [29]: 11 h; IC50 [30]: > 30000 nM; bioavailability [31]: 72%; IC50 [32]: > 30000 nM; IC50 [33]: > 30000 nM; IC50 [34]: > 30000 nM; IC50 (Phosphodiesterase 8): > 30000 nM; IC50 (Phosphodiesterase 6): > 30000 nM; half-life [35]: 2.48 h; IC50 (Phosphodiesterase 4): > 30000 nM; clearance [22]: 1.23 mL/min/kg; AUC [23]: 13.7 µM·h; AUC [36]: 2.4 µM·h; AUC [25]: 3.41 µM·h; IC50 (Phosphodiesterase 3): > 30000 nM; IC50 (Phosphodiesterase 1): > 30000 nM; IC50 (Phosphodiesterase 7): > 30000 nM; bioavailability [37]: 71%; AUC [38]: 16.9 µM·h |
